# Screening results from PubChem BioAssay.
# KDM4C inh: inhibitors of GASC-1 (KDM4C) histone demethylase, primary screen, biochemical, single concentration HTS; inhibition, % at 12.5 µM; Lysine-specific demethylase 4C (Homo sapiens), Q9H3R0; hit rate 0.15% among 96,000; GST-KDM4C 2-372, H3K9me3 peptide, LANCE TR-FRET; AID 720574, 2013;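 active = mean replicate inhibition above about 25%, with at least 55% of replicates also reaching it, limit read from the data, passing the limit was not always enough; inconclusive = only one of those two conditions met; inactive = neither condition met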
# Target sequence (Q9H3R0 2-372 limits assumed): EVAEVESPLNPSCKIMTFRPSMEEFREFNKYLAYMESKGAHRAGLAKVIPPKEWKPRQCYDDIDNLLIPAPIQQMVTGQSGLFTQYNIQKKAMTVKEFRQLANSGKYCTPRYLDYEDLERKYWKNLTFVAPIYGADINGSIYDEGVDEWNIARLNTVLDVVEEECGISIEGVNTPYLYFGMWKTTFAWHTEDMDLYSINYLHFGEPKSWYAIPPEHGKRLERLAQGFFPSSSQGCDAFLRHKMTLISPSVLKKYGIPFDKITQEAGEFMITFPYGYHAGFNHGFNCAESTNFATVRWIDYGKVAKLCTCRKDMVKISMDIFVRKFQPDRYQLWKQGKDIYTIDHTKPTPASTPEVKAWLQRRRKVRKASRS
#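 Material: N-terminal GST-fused human GASC-1 (KDM4C) fragment, residues 2-372. Input: 10 nM enzyme. Incubation: enzyme reaction 30 min, then detection 60 min, both room temperature. Doses: one test concentration per compound. Read-out basis: inhibition from TR-FRET ratio decrease. Detection: LANCE TR-FRET, excitation 340 nm, emissions 618 and 671 nm.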
# IDH1 R132H inh: inhibitors of IDH1 R132H reductase, primary screen, biochemical, plate reader, single point; diaphorase/resazurin fluorescence, 60 min; inhibition, % at 10 µM; hit rate 0.18% among 70,000; AID 624101, 2012; in the data active = inhibition above about 34%; inconclusive = no clear call, values can overlap the other calls; inactive = below about 11%;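 also: 0% = DMSO and 100% = no enzyme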
# Pf Dd2 inh: P. falciparum Dd2 growth inhibitors, primary screen, SYBR Green fluorescence, single dose replicates; 72 h; hits give low values; activity change, % at 10 µM; hit rate 2.3% among 94,000; AID 1159554, 2015; in the data active = activity change below about -80%; inconclusive = no clear call, values can overlap the other calls
# T cruzi growth-1: T. cruzi intracellular proliferation inhibitors, primary screen, cell-based, beta-gal Tulahuen parasites, NIH3T3 host, luminescence; inhibition, % at 8.34 µM; T. cruzi beta-gal in NIH3T3, GalScreen luminescence, 90 h; hit rate 5.9% among 77,000;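 active = mean inhibition above about 93%, with at least 55% of replicates each passing it, limit read from the data, passing the limit was not always enough; inconclusive = only one of those two conditions holds; inactive = neither condition holds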
# T cruzi growth-2: T. cruzi intracellular proliferation inhibitors, confirmation, cell-based, NIH3T3 host, beta-gal parasite, luminescence, cherry-pick. T. cruzi beta-gal in NIH3T3, GalScreen luminescence, 90 h. inhibition, % at 8.35 µM. AID 651739, 2012. hit rate 72% among 5,600. shares compounds with T cruzi growth-1;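 active = mean replicate inhibition above about 95% and at least 55% of replicates individually reaching it, limit read from the data; inconclusive = only one of the two criteria is met; inactive = neither criterion is met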
# T cruzi growth-3: inhibitors of intracellular T. cruzi replication, confirmation, NIH3T3 host cells, beta-gal parasites, cherry-pick, set 2; shares compounds with T cruzi growth-1; inhibition, % at 2.09 µM; hit rate 21% among 5,600; T. cruzi beta-gal in NIH3T3, GalScreen luminescence, 90 h;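 active = mean inhibition above about 95%, with at least 55% of replicates also reaching it, limit read from the data; inconclusive = meets just one of the two conditions; inactive = meets neither condition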;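 also: plate controls were neutral control median for no effect and positive control median for full effect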
# NIH3T3 tox: cytotoxicity in mouse NIH/3T3 fibroblasts, confirmation, cytotoxicity control for T. cruzi proliferation inhibitor project, cell-based, cherry-pick, single point; shares compounds with T cruzi growth-1; NIH/3T3 viability, CellTiter-Glo ATP luminescence, 90 h; cytotoxicity (signal decrease), % at 8.35 µM; hit rate 14% among 5,600; AID 651742, 2012;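 active = mean signal decrease across replicates above about 35% based on untreated-well scatter, with enough replicates individually passing, limit read from the data; inconclusive = no rule stated though some were filed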;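 also: 0% = median of neutral control wells and 100% = median of positive control wells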
# NIH3T3 tox 2: NIH/3T3 fibroblast cytotoxicity, confirmation, cytotoxicity control, cell-based, cherry-pick, single point, set 2 | hit rate 56% among 5,600 | inhibition, % at 24.9 µM | NIH/3T3 viability, CellTiter-Glo ATP luminescence, 90 h | shares compounds with T cruzi growth-1;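 active = mean loss of cell viability signal at or above a set limit, and enough replicates individually reaching it; inconclusive = meets only the mean limit or only the replicate share; inactive = meets neither condition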;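 also: 0% = median of neutral control wells and 100% = median of positive control wells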
# The depositor's hits bear a star; ? = inconclusive; · = not tested or not shown. Sampled rows, rich in hits. Any-hit rate of the full collection: about 5.8%.
SMILES,KDM4C inh,IDH1 R132H inh,Pf Dd2 inh,T cruzi growth-1,T cruzi growth-2,T cruzi growth-3,NIH3T3 tox,NIH3T3 tox 2
COc1ccc(NC(=O)N(C)C[C@H]2Oc3cc(C#CCC(C)C)ccc3S(=O)(=O)N([C@@H](C)CO)C[C@H]2C)cc1,·,-1,-55,100*,108*,73,-18,58*
CC(C)NC(=O)Nc1ccc2c(c1)C(=O)N([C@H](C)CO)C[C@H](C)[C@H](CN(C)C(=O)Nc1ccc(F)cc1)OCCCC[C@H](C)O2,0,2,48,96*,104*,70,-1,-13
C[C@H]1CN([C@@H](C)CO)C(=O)c2c(c3ccccc3n2C)-c2ccccc2CO[C@@H]1CN(C)S(=O)(=O)c1ccsc1,-4,·,-80*,114*,107*,57,1,9
Cc1cc(N(CC(=O)Nc2cccc([N+](=O)[O-])c2)S(C)(=O)=O)ccc1Br,·,0,·,·,·,·,·,·
C[C@H](CO)N1C[C@H](C)[C@@H](CN(C)C(=O)Nc2ccccc2)OCc2ccccc2-c2c(n(C)c3ccccc23)C1=O,1,·,-69,72,·,·,·,·
O=C(N/N=C/c1ccc(OCCO)cc1)c1ccccn1,·,0,·,·,·,·,·,·
C[C@@H]1CN([C@@H](C)CO)S(=O)(=O)c2ccc(C#CC3CCCC3)cc2O[C@@H]1CN(C)C(=O)c1cccc(F)c1,0,-1,-40,118*,102*,98*,19,106*
N#Cc1cccc(-c2ccc3c(c2)[C@H]2[C@H](CCN2C(=O)C2CCCCC2)[C@H](CO)N3)c1,-7,·,-12,79,·,·,·,·
C[C@@H]1CCCCO[C@@H](CN(C)C(=O)C2CCCCC2)[C@@H](C)CN([C@@H](C)CO)C(=O)c2cc(NC(=O)Nc3cccc4ccccc34)ccc2O1,1,·,-89*,110*,106*,65,-9,-27
N#Cc1cccc(-c2ccc3c(c2)[C@H]2[C@H](CCN2S(=O)(=O)c2cccc(F)c2)[C@@H](CO)N3)c1,-1,·,10,?,106*,48,46*,51*
Cc1ccc(-c2ccc3c(c2)O[C@H](CN(C)Cc2ccccn2)[C@@H](C)CN([C@@H](C)CO)S3(=O)=O)cc1,1,·,-55,117*,103*,68,83*,104*
CSc1cccc(NC(=O)CN(C)S(=O)(=O)c2c(C)cc(C)cc2C)c1,·,0,·,·,·,·,·,·
N#Cc1cccc(-c2ccc3c(c2)[C@H]2[C@H](CCN2C(=O)c2ccncc2)[C@H](CO)N3)c1,1,·,-80*,118*,81,3,15,18
C/C=C/c1ccc2c(c1)O[C@@H](CN(C)C(=O)Nc1ccc(C(F)(F)F)cc1)[C@H](C)CN([C@H](C)CO)S2(=O)=O,0,3,-17,112*,94,103*,43*,55*
N#C[C@@H]1N[C@@H](CO)[C@@H]1c1ccc(-c2ccccc2F)cc1,-2,·,21,?,11,-6,-6,0
Cc1ccc(NC(=O)CSc2nc3sc4c(c3c(=O)n2-c2ccccc2)CCC4)c(C)c1,·,3,·,·,·,·,·,·
O=C(Nc1ccccc1[N+](=O)[O-])c1cc(S(=O)(=O)Nc2ccccc2)ccc1Cl,·,0,·,·,·,·,·,·
C[C@@H]1CN([C@H](C)CO)C(=O)c2cc(C3=CCCC3)cnc2O[C@H]1CN(C)C(=O)Nc1ccc(C(F)(F)F)cc1,0,·,-20,102*,98*,44,23,59*
